Source: ChEMBL document CHEMBL4825756, “New Design Rules for Developing Potent Cell-Active Inhibitors of the Nucleosome Remodeling Factor (NURF) via BPTF Bromodomain Inhibition” (J Med Chem, 2021)
Activity calls are given as the source filed them. The rule behind the calls is not given here.

Columns and labels:
4T1 [1] = test: Growth inhibition of mouse 4T1 cells BPTF knock down assessed as reduction cell viability 15 uM in presence of doxorubicin incubated for 4 days by MTS assay relative to control; assay type: functional, cell-based; settings: time 4.0 day
In short: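 4T1 cells with shRNA BPTF knockdown, grown in DMEM with 10% FBS, 2 mM glutamine and pen-strep, were seeded at 4000/well and allowed to adhere overnight. They were treated 4 days in complete medium with one of three inhibitor doses chosen from toxicity curves, combined with 50 nM doxorubicin. MTS absorbance was read at 490 nm. Fraction survival was set against untreated cells (1.0) and blank (0.0).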

EpH4 [2] = test: Upregulation of sfn mRNA in mouse EpH4 cells at 5 uM after 24 hrs by qRT-PCR analysis; assay type: functional, cell-based
In short: (§1)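 Murine Eph4 mammary epithelial cells were treated at 5 μM for 24 h and harvested in trizol. Transcripts were quantified by SYBR Green qPCR. Group differences were tested by one-way ANOVA at p<0.05.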

EpH4 [3] = test: Upregulation of sprr1a mRNA in mouse EpH4 cells at 5 uM after 24 hrs by qRT-PCR analysis; assay type: functional, cell-based; in short: as §1
EpH4 [4] = test: Upregulation of Myc mRNA in mouse EpH4 cells at 5 uM after 24 hrs by qRT-PCR analysis; assay type: functional, cell-based; in short: as §1
[5] = target: Nucleosome-remodeling factor subunit BPTF (Homo sapiens, UniProt Q12830); test: Binding affinity to 5FW-labeled BPTF (unknown origin) expressed in Escherichia coli BL21 (DE3) cells by PrOF NMR analysis
4T1 [6] = test: Growth inhibition of mouse 4T1 cells assessed as reduction cell viability 5 to 15 uM in presence of doxorubicin incubated for 4 days by MTS assay relative to control; assay type: functional, cell-based; settings: dose 5-15 µM, time 4.0 day
In short: (§2)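 Mouse 4T1 breast cancer cells in DMEM with 10% FBS, 2 mM glutamine and penicillin-streptomycin, 4000 cells/well, adhered overnight. Three inhibitor doses, chosen from toxicity curves, given for 4 days alone or with 50 nM doxorubicin, also in shRNA BPTF-knockdown cells. MTS absorbance read at 490 nm; fraction survival scaled to untreated cells (1.0) and blank (0.0); N=3, mean ± SEM.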

[7] = target: T1, Histone acetyltransferase KAT2B (Homo sapiens, UniProt Q92831); test: Binding affinity to PCAF (unknown origin) by BROMOscan method
Target sequence in this assay (Q92831 whole entry): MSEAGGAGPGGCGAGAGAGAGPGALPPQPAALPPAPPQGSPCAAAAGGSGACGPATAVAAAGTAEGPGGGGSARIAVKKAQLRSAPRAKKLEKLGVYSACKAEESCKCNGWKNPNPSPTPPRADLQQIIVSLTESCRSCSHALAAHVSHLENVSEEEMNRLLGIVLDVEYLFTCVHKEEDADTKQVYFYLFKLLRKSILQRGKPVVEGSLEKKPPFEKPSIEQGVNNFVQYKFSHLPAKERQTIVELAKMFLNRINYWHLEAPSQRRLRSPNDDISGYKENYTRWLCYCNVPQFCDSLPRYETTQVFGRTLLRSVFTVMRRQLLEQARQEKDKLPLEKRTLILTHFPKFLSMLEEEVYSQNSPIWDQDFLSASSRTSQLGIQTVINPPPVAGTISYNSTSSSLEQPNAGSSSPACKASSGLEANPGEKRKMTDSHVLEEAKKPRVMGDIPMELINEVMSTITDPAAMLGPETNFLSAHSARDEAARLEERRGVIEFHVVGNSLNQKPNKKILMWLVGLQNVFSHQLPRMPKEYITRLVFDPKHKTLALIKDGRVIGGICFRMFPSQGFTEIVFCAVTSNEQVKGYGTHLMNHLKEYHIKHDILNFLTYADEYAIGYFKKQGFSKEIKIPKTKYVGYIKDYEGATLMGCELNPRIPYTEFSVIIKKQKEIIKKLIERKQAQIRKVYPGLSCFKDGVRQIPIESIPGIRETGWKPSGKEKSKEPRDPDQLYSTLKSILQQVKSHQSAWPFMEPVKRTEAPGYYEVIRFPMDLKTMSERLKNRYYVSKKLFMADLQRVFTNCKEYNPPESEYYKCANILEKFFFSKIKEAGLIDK

[8] = target: T2, Bromodomain-containing protein 9 (Homo sapiens, UniProt Q9H8M2); test: Binding affinity to BRD9 (unknown origin) by BROMOscan method
T2 sequence (Q9H8M2 whole entry): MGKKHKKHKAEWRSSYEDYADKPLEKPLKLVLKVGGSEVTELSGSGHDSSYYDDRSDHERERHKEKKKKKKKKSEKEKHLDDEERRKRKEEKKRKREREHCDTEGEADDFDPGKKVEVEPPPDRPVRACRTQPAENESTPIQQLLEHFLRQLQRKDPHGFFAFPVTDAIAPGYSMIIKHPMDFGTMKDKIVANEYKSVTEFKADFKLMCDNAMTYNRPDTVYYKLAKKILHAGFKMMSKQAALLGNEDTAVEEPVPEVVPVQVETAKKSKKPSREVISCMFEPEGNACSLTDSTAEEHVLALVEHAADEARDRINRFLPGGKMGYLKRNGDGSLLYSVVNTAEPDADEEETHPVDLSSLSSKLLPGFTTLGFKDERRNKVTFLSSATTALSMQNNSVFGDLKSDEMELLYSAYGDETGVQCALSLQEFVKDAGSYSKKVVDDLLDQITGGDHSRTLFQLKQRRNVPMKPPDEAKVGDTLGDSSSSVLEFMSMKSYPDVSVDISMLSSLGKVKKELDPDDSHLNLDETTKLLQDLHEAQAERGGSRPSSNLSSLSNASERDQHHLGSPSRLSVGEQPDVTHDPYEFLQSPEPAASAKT

[9] = target: T3, Bromodomain-containing protein 4 (Homo sapiens, UniProt O60885); test: Inhibition of HIS9-tagged BRD4 (unknown origin) expressed in Escherichia coli BL21 (DE3) cells incubated for 30 mins by AlphaScreen assay
[10] = target: T1, Histone acetyltransferase KAT2B; test: Binding affinity to 5FW-labeled PCAF (unknown origin) expressed in Escherichia coli BL21 (DE3) cells at 7.4 to 200 uM by PrOF NMR analysis; settings: dose 7.4-200 µM
In short: (§3)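 Protein-observed 19F NMR with 5-fluorotryptophan-labelled protein. Each ligand is titrated and the change in chemical shift relative to a control sample is plotted against ligand concentration to give a binding isotherm. Kd is taken from a fit to the quadratic binding equation, which uses total ligand and total protein concentrations.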
Target sequence in this assay (Q92831 whole entry, looked up): as the sequence (Q92831 whole entry) above

[11] = target: Chromatin remodeling regulator CECR2 (Homo sapiens) (UniProt Q9BXF3); test: Binding affinity to 5FW-labeled CECR2 (unknown origin) expressed in Escherichia coli BL21 (DE3) cells at 7.4 to 200 uM by PrOF NMR analysis; settings: dose 7.4-200 µM; in short: as §3
[12] = target: Chromatin remodeling regulator CECR2 (Homo sapiens) (UniProt Q9BXF3); test: Inhibition of CECR2 (unknown origin) at 140 nM by BROMOscan method relative to control
[13] = target: Histone acetyltransferase KAT2A (Homo sapiens) (UniProt Q92830); test: Inhibition of GCN5L2 (unknown origin) at 140 nM by BROMOscan method relative to control
[14] = target: T3, Bromodomain-containing protein 4; test: Binding affinity to BRD4 BD1 (unknown origin) by BROMOscan method
4T1 [15] = test: Growth inhibition of mouse 4T1 cells assessed as reduction cell viability 2.5 to 8 uM in presence of doxorubicin incubated for 4 days by MTS assay relative to control; assay type: functional, cell-based; settings: dose 2.5-8 µM, time 4.0 day; in short: as §2

Chain of Chromatin remodeling regulator CECR2 (Homo sapiens) (Q9BXF3 whole entry, looked up): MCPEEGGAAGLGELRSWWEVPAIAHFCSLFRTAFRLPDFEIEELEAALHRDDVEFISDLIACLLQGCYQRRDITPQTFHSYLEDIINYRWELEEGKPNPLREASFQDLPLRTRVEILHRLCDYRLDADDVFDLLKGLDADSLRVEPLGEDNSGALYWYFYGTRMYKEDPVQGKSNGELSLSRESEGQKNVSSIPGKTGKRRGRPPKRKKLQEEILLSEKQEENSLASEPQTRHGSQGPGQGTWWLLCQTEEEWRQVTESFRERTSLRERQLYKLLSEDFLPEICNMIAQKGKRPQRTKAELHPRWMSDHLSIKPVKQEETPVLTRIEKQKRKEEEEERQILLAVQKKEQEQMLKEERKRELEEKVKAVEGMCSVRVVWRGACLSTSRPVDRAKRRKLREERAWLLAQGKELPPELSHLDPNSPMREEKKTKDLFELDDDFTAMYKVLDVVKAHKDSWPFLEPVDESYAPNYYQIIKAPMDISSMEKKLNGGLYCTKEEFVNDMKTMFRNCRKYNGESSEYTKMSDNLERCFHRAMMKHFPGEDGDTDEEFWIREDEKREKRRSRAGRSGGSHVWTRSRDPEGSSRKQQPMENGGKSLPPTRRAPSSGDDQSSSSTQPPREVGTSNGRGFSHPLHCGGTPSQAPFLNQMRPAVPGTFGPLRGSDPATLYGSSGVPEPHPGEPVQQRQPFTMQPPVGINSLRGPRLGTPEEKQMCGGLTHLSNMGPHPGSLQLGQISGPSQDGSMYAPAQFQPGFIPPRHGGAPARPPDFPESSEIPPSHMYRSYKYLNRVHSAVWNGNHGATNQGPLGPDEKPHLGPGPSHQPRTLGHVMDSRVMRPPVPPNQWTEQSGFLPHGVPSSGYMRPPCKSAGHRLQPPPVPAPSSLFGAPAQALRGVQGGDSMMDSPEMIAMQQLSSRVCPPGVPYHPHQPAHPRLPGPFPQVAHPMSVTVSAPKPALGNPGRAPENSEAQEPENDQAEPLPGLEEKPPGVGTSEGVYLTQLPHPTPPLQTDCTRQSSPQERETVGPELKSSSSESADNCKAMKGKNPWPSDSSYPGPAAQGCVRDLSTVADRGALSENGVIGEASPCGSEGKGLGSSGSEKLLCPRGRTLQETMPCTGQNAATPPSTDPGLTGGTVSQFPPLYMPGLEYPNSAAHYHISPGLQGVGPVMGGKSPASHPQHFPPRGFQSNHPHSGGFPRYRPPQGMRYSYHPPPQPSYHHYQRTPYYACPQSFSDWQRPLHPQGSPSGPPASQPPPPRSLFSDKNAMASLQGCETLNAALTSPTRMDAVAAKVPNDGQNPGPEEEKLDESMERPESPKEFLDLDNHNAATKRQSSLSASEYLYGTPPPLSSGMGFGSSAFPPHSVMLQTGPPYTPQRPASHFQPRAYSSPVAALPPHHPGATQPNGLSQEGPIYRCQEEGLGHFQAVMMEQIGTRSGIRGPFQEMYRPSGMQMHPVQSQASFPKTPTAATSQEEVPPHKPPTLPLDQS
Chain of Histone acetyltransferase KAT2A (Homo sapiens) (Q92830 2-837 limits assumed): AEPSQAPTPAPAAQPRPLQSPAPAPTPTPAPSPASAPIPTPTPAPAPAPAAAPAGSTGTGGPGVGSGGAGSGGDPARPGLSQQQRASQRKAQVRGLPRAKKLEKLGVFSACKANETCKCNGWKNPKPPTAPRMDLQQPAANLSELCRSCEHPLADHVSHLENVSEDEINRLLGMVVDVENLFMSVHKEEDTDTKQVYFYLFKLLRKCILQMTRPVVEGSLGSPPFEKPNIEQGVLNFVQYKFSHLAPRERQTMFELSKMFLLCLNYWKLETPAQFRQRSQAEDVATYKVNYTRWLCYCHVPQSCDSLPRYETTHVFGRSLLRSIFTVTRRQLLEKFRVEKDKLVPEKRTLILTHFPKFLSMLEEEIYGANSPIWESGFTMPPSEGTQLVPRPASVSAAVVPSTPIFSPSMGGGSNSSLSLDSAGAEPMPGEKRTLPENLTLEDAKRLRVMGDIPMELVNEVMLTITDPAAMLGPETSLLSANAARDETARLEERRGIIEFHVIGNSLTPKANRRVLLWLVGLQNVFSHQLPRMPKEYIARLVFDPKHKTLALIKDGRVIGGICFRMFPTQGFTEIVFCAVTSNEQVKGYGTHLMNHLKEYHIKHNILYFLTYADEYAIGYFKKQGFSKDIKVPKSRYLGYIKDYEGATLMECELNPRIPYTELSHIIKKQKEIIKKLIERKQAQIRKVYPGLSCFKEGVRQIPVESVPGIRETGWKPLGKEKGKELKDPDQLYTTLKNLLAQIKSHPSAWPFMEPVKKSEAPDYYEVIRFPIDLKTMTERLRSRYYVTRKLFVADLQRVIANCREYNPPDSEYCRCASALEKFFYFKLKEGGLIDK

With `COC(=O)c1cccc(NC(=O)N[C@H]2CCN(c3ccnc(Nc4ccc(F)cc4)n3)C2)c1` the “growth inhibition (GI)” value (4T1 [1]) was “Active”, the Activity (EpH4 [2]) was “inactive” and the Activity (EpH4 [3]) was “inactive”. The Activity (EpH4 [4]) was “inactive”.
`CN(C)CCCOc1ccc(-c2cc(NCCCn3cccn3)nc(S(C)(=O)=O)n2)cc1` showed a Kd [5] of 120 µM.
With `CN(C)CCc1ccc(Nc2cnn(C)c(=O)c2Cl)cc1` the “growth inhibition (GI)” value (4T1 [6]) was “Active”, the Activity (EpH4 [2]) was “Active” and the Activity (EpH4 [3]) was “inactive”. For the same molecule, the Activity (EpH4 [4]) was “inactive”.
`CN(C)CCCc1ccc(Nc2cnn(C)c(=O)c2Cl)cc1` was tested, and the Kd [7] was 0.37 µM and the Kd [8] was 0.23 µM.
Work on `Cn1ncc(Nc2ccc(CCN)cc2)c(Br)c1=O` yielded a Kd [7] of 0.014 µM and a Kd [8] of 0.00024 µM.
For `CC(C)n1ncc(Nc2ccc(CN)cc2)c(Cl)c1=O`, the IC50 [9] was “Not Active”.
`Cn1ncc(Nc2ccc(CCN)cc2)c(Cl)c1=O` was tested, and the IC50 ([9]; read-out: IC50) was 31 µM, the Activity [10] was “Active” and the Activity [11] was “Active”. The inhibition [12] was “Active”, the inhibition [13] was “Active” and the Kd [14] was 2.2 µM. The “growth inhibition (GI)” value (4T1 [15]) was “Active”.
